Publication PMC7175782 (Bioconjugate chemistry, 2018)

Tested on: TAR RNA
Assay: Direct binding of ligands to TAR by ESI-MS under nondenaturing conditions
Set-up: species or system HIV-1
Details: 1 μM TAR, 10 μM ligand (1:10), 150 mM ammonium acetate
Method in brief: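 Nondenaturing ESI-MS of HIV-1 TAR RNA (1 μM) mixed with test compound (10 μM, 1:10 molar ratio) in 150 mM ammonium acetate. Species assigned from monoisotopic masses. Free and bound RNA were quantified from relative abundances, expressed as percentages and compared to assess binding.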

Compound | binding stoichiometry of TAR complexes (ligand:TAR)
C[C@H](NC(=O)C(N)CCCCN)C(=O)Nc1ccc2c(c1)C(=O)c1ccc(NC(=O)[C@H](C)NC(=O)C(N)CCCCN)cc1C2=O.O=C(O)C(F)(F)F.O=C(O)C(F)(F)F.O=C(O)C(F)(F)F.O=C(O)C(F)(F)F (stereo partly drawn) [D-4h, N,N′-(2S,2′S)-1,1′-(9,10-Dioxo-9,10-dihydro-anthracene-2,6-diyl)bis(azanediyl)-bis(1-oxopropane-2,1-diyl)bis(2,6-diaminohexanamide)-tetra-trifluoroacetate] | up to 4 equiv of ligand
CC(NC(=O)C(N)CCCN)C(=O)Nc1ccc2c(c1)C(=O)c1ccc(NC(=O)C(C)NC(=O)C(N)CCCN)cc1C2=O.O=C(O)C(F)(F)F.O=C(O)C(F)(F)F.O=C(O)C(F)(F)F.O=C(O)C(F)(F)F [D-4g, N,N ′-(1,1′-(9,10-Dioxo-9,10-dihydroanthracene-2,6-diyl)-bis(azanediyl)bis(1-oxo-propane-2,1-diyl))bis(2,5-diaminopentanamide)-tetra-trifluoroacetate] | up to 3 equiv of ligand
